Measles CPE: protection of cells from measles virus; AID 841; Measles virus-infected cells, CPE protection, absorbance; actives 1.5% (n = 140,000); protection (pct of control), % at 4 µM; in the data active = protection mostly above about 24%, no sharp cut-off; inactive = mostly below about 26%
Yeast lifespan up: extends the lifespan of yeast | actives 0.68% (n = 130,000) | AID 775 | S. cerevisiae growth with nicotinamide, OD615; deaD strain in restrictive glucose medium | inhibition of the nicotinamide effect, % at 10 µM;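 active = inhibition above a set limit, placed 3 SD over the median of all compounds, cut at about 26% in these data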;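 note: 0% = nicotinamide-treated wells and 100% = cells grown without nicotinamide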
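Assay system: DeaD-strain S. cerevisiae. Medium: CSMM-D glucose medium, restrictive. Reagent: nicotinamide, 1.5 mM, co-present with compound. Compound: 10 µM single point, 0.25% DMSO. Schedule: culture preincubation 4 h, compound exposure 48 h, both 30 °C. Detection: absorbance at 615 nm.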
DAT uptake mod: modulates human dopamine transporter uptake under cocaine. Q01959. LLC-PK1 hDAT cells, [14C]-dopamine uptake with cocaine IC80; actives deviate in either direction. B-score at 10 µM. AID 449768. actives 1.3% (n = 110,000);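 active = Z score or B-score, a plate-position-corrected score, falls beyond the plate's 99.7% confidence bounds, in either direction; inactive = both scores lie inside the 99.7% bounds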;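 note: scored against the spread of the other compound wells on the same plate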
Target sequence (Q01959 whole entry, looked up): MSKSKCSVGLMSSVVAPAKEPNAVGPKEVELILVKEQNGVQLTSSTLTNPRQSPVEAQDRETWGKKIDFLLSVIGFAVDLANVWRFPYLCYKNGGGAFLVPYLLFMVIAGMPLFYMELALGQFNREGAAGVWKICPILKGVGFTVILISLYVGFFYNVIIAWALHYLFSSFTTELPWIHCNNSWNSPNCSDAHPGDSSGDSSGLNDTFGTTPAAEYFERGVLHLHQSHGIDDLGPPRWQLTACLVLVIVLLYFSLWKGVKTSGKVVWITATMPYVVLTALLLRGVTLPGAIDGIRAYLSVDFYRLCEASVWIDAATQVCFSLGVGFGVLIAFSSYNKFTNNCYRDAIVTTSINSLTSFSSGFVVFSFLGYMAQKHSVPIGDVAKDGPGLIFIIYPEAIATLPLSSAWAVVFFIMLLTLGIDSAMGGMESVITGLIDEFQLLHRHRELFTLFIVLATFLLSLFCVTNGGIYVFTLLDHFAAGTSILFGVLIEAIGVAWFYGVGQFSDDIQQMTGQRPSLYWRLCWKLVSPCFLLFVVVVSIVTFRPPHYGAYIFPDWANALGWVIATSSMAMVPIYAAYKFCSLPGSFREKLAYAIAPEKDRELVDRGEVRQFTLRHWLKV
BB579 growth dn: reduces growth of yeast BB579 in restrictive medium. S. cerevisiae BB579 growth, OD615, 48 h. inhibition, % at 10 µM. actives 0.51% (n = 140,000);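 active = inhibition above a set limit, 3 SD over the mean compound inhibition, cut at about 44% in these data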
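Detection: OD615 turbidity measurement; Material: Saccharomyces cerevisiae DeaD strain BB579, replicative lifespan model yeast; Timing: 48 h exposure, 30 °C; Doses: single 10 µM dose; Medium: CSMM-D restrictive synthetic medium containing dextrose (glucose); Controls: amphotericin B at 10 µg/mL as positive control.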
WT yeast gro inh: growth inhibition of WT yeast, mitochondrial fusion screen; mitochondrial fusion phenotypic screen, WT strain; inhibition, % at 10 µM; actives 2.1% (n = 190,000); AID 1362; in the data active = inhibition above about 58%; tested in S. cerevisiae
RAM inhibit: inhibitors of the yeast RAM network; S. cerevisiae dse1pr::URA3 reporter, 5-FOA growth OD615, 2 d; analog-sensitive cbk1-as2 kinase mutant strain; inhibition, % at 50 µM; actives 1.8% (n = 190,000);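 active = inhibition above a set limit, 3 SD over mean compound inhibition, cut at about 8.4% in these data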;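 note: 0% = DMSO-only wells with no growth and 100% = 10 µM 1-NA-PP1 full growth; inhibition rescues growth on 5-FOA so higher OD means more RAM inhibition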
Numbers without * were called inactive; · = not tested or not shown. A selection: hits, their analogues and other compounds. The true share with any hit is near 6.1%.

SMILES	Measles CPE	Yeast lifespan up	DAT uptake mod	BB579 growth dn	WT yeast gro inh	RAM inhibit
Cc1ccc(N2C(=O)CC(Cc3cccc(C)c3)C2=O)cc1 (stereo unspecified)	·	·	·	·	0	2
CCOc1ccc(NC(=S)Nc2ccc(Br)cc2Cl)cc1	·	·	·	·	18	8
O=C1NCN(c2ccccc2)C12CCN(CCCC(c1ccc(F)cc1)c1ccc(F)cc1)CC2	·	·	-0.27	·	73*	-2
O=c1cc(CN2CCOCC2)nc(C2CC2)[nH]1	5	-12	-7.2*	11	-6	0
Cn1c(=O)c2ncn(CC(=O)N/N=C/c3ccco3)c2n(C)c1=O	23	1	·	-21	6	1
COc1ccc(CCNC(=O)CCn2cccc2)cc1OC	6	-13	-0.12	9	-5	-1
O=C(O)C1CCCCC1C(=O)NCc1ccncc1 (stereo unspecified)	7	5	·	-17	-8	1
CN(Cc1nc(Cc2cccc(F)c2)no1)CC1CCOCC1	·	·	·	·	-12	2
COc1ccccc1Cn1c(-c2ccccc2OC)nc2ccccc21	19	-1	-0.61	-7	72*	1
CCn1c(COc2ccccc2C)nnc1SCC(=O)CC(=O)Nc1ccccc1OC	2	-15	3.1*	-15	0	3
CCOC(=O)c1c(NC(=O)CSc2nnnn2CC)sc(C)c1C	22	-2	0.022	-44	8	8.9*
CC(=O)Oc1ccc2c(c1)cc(C)n2C	22	·	-2.2	-14	15	2
CC1CC1c1ccc(/C=C(\C#N)C(=O)Nc2cccc(Cl)c2Cl)o1 (stereo unspecified)	7	-8	·	7	6	-1
COc1cc(OC)cc(C(=O)N2CCN=C2SCc2cccnc2)c1	2	-9	1.6*	-16	4	0
O/N=C/c1ccc(OCc2ccccc2)c(Cl)c1	3	-5	·	-20	9	-2
O=C(O)C1CCC(Cn2c(SCc3cc(=O)n4cc(Cl)ccc4n3)nc3ccsc3c2=O)CC1 (stereo unspecified)	·	·	·	·	-2	9.2*
N#Cc1ccccc1Sc1ccccc1C(=O)OCc1nnc(-c2ccccc2)o1	4	-15	2.5*	-57	0	10*
O=c1cccc2n1Cc1cc3ccccc3nc1-2	2	-5	-0.13	46*	5	1
CC(C)(C)n1nnnc1C(c1cccs1)N1CCCC2(CCCCC2)C1 (stereo unspecified)	5	5	-0.031	-7	78*	1
O=C(Nc1ccc(C(=O)O)cc1)/C(=C\c1cccc([N+](=O)[O-])c1)NC(=O)c1ccc(Br)o1	·	·	·	·	-7	3
O=C(N=Nc1c(O)n(Cc2ccccc2)c2ccccc12)c1ccc(O)cc1	4	-2	·	-42	57	4
COc1ccc(OC)c(C(=O)CSc2nnc(-c3ccc(OC)c(OC)c3)o2)c1	16	-2	0.75	-38	0	10*
COCCCN1C(=O)C(O)=C(C(=O)c2ccco2)C1c1ccc(Br)cc1 (stereo unspecified)	4	-24	-1.7	-39	-2	9.1*
COc1cc(Nc2ccc(C(=O)O)cc2[N+](=O)[O-])cc(OC)c1	7	7	·	-72	0	10*
CCC(=NCc1ccc(Cl)c(Cl)c1)c1nc(-c2ccco2)oc1O	2	-6	·	-43	67*	11*
SMILES	Measles CPE	Yeast lifespan up	DAT uptake mod	BB579 growth dn	WT yeast gro inh	RAM inhibit
COc1ccc(NC(=S)NCCC(c2ccccc2)c2ccccc2)c(OC)c1	7	0	1.2	17	65*	8
Cc1nc2c(nnn2Cc2ccccc2)c(=O)[nH]1	·	·	·	·	6	1
COc1ccccc1NC(=O)c1sc2nc(-c3ccco3)ccc2c1N	27	-24	0.063	-40	29	2
COc1cc(NC(=O)c2ccc(COCC(F)(F)F)cc2)cc(OC)c1OC	30*	-17	0.16	-20	-15	1
COC(=O)c1cc2c(-c3ccccc3)cc3ccccn3c-2c1C(=O)OC	79*	-16	-0.21	-35	25	6
CCCCCc1c(O)c2ccccc2[nH]c1=O	36*	-6	0.017	-24	12	1
Cn1c(-c2ccccc2)cnc1SCC(=O)N1CCCCC1	18*	·	0.25	-22	-8	3
Cc1ccc(N)cc1CN1CCCC1=O	3	0	-1.9*	-35	3	0
CCOc1ncccc1C(=O)OCC(=O)Nc1ccc2c(c1)OCO2	·	·	·	·	8	4
NC(N)=NS(=O)(=O)c1ccc(N/C=C\C(=O)c2ccncc2)cc1	·	·	·	·	-13	1
CC(C)(C)NC(=O)c1cccc(NC(=O)c2ccco2)c1	3	·	-0.83	-7	-7	0
COc1ccc(N2Cc3cccc(C(=O)NC(C)CCc4ccco4)c3C2=O)cc1 (stereo unspecified)	3	-6	0.59	-81	16	7
c1ccc(-c2nc3cnccn3c2Nc2ccc3c(c2)OCCO3)cc1	7	-3	2.5*	-59	-20	1
CC(C)(C)N/N=C/c1cc(Cl)cc([N+](=O)[O-])c1O	12	-8	·	92*	-5	-1
CCc1nnc(NC(=O)CN2C(=O)c3ccccc3S2(=O)=O)s1	40*	-1	-0.19	-21	-7	2
CC(NCc1ccc(F)cc1)C(=O)NC1CCCCC1 (stereo unspecified)	·	·	·	·	-13	-1
O=C(Cc1cccs1)N1CCC(c2nc3c(nnn3Cc3ccc(F)cc3)c(=O)[nH]2)CC1	1	-10	1.8	-17	5	1
CCN=c1scc(C)n1/N=C/c1ccc(O)c(O)c1O	19	-16	-0.54	8	4	-1
O=c1c(-c2ccccc2)nc(-c2ccccc2)cn1O	19	-4	-0.7	49*	-10	1
CN(C)c1ccc(NC(=O)CSCc2nc3c(nnn3Cc3ccc(F)cc3)c(=O)[nH]2)cc1	9	-3	0.013	-77	14	2
Cc1cccc(Nc2nc(N)c([N+](=O)[O-])c(N3CCCC(C)C3)n2)c1 (stereo unspecified)	11	-12	·	43	93*	-2
O=C(c1ccc2c(c1)N(Cc1ccccc1)CCS2)N1CCCCC1	4	-8	0.6	-7	29	3
COc1ccccc1C(=O)NCC1(c2ccccc2)CCCC1	·	·	·	·	26	1
Oc1ccc(Br)cc1/C=N/N1CCN(Cc2ccccc2)CC1	5	39	2.4*	-89	47	-1
Cc1cc(-c2ccco2)c(C#N)c2nc3ccccc3n12	1	-32	-0.23	89*	9	5
CC(C)CCNC(=S)Nc1ccc([N+](=O)[O-])cc1	2	-5	·	35	79*	-1
Cc1ccc(Nc2nc(-c3c(C)nc4ccccn34)cs2)cc1	7	-9	·	-37	71*	1
O=C1c2ccccc2-c2onc3ccc(NCCCn4ccnc4)c1c23	7	80*	0.27	-44	27	38*
